Only some compounds are listed: those with a hit (about 1.5% of all), similar ones and a draw of the others.
S100A4 inh HTS: inhibitors of S100A4-myosin IIA peptide binding, primary screen, biochemical, fluorescence polarization, TAMRA-MyoIIA peptide; AID 652163, 2013; inhibition, % at 10.7 µM; 360,000 compounds, 0.14% hits; Protein S100-A4 (Homo sapiens), P26447;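 active means mean inhibition of at least 70% across replicates, with every replicate also reaching that level; inconclusive means mean inhibition reaches 70% but some replicates fall short; inactive means mean inhibition below 70%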
Target sequence (P26447 whole entry, looked up): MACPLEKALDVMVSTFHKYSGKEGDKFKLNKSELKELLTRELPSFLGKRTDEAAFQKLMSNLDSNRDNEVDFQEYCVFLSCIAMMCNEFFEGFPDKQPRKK
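Material: human S100A4 monomer with TAMRA-labelled myosin IIA peptide; buffer or medium: HEPES pH 7.2 with CaCl2, KCl, NaCl, DTT, Triton; compound dosing: one concentration per compound; schedule: 5 min incubation before reading; benchmarks: neutral control DMSO, positive control TFP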
RAD52 anneal inh: RAD52 DNA annealing inhibitors, primary screen, biochemical, FRET, single point, set 2; inhibition, % at 18.7 µM; recombinant RAD52 DNA annealing, FRET fluorescence; AID 651710, 2012; 360,000 compounds, 0.46% hits;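 active means every replicate showing at least 50% inhibition; inconclusive means mean inhibition at least 50% but not in every replicate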
AF4-AF9 inh: inhibitors of AF4 peptide binding to AF9, primary screen, biochemical, AlphaScreen, biotin-AF4 peptide, FLAG-AF9, single point; Protein AF-9 (Homo sapiens), P42568; inhibition, % at 10 µM; 350,000 compounds, 0.47% hits; AID 651704, 2012;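 active means every replicate reaching a set inhibition limit, whatever the replicate mean, cut at about 25% in these data; inconclusive means mean inhibition reaches that limit but some replicates miss it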;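 further: 0% = plate neutral control median and 100% = total signal loss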
RAD54 branch: inhibitors of human RAD54 branch migration, primary screen, biochemical, fluorescence, single point; DNA repair and recombination protein RAD54-like (Homo sapiens), Q92698; RAD54 Holliday junction branch migration, FAM/BHQ fluorescence; inhibition, % at 10.4 µM; 360,000 compounds, 0.14% hits;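 active means mean normalized replicate activity at least 40 and at least half of replicates scoring 40 or more; inconclusive means only one of the two criteria met; inactive means mean below 40 and under half of replicates reaching 40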;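 further: 0% = median of neutral control wells and 100% = median of positive control wells; inhibitors cause a drop in the FAM fluorescence signal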
dFosB act-1: activators of delta FosB homodimer, primary screen, biochemical, fluorescence polarization, TAMRA-CDK5 oligo, single point. Protein FosB (Mus musculus), P13346. purified delta FosB; percent of positive-control signal above neutral wells. activation, % at 25 µM. 340,000 compounds, 0.99% hits. AID 493131, 2011;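 active means mean activation above about 17%, with every replicate also reaching it, limit read from the data, passing the limit was not always enough; inconclusive means only one of the two conditions met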
Target sequence (P13346 whole entry, looked up): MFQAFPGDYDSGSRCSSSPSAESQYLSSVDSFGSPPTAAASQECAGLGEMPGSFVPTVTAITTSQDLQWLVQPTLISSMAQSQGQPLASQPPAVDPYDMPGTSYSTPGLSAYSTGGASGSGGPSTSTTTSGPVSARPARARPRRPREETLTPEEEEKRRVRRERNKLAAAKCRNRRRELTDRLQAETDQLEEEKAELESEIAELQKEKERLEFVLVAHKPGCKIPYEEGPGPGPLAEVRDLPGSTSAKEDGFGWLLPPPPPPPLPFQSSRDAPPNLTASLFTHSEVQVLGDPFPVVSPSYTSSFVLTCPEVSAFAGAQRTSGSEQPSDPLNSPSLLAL
dFosB act-2: activators of mouse delta FosB DNA binding, confirmation, biochemical, fluorescence polarization, TAMRA-CDK5 oligo, cherry-picked samples; shares compounds with dFosB act-1; purified delta FosB; normalised: neutral wells 0, positive control 100; activation, % at 24.9 µM; 2,400 tested, under 10 active;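 active means highest replicate activation at or above 34% and every replicate reaching that threshold; inconclusive means meets only one of the two criteria; inactive means meets neither criterion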;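 further: higher polarization means more probe DNA bound by delta FosB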
* = called active by the depositor; ? = inconclusive; . = no result shown.

SMILES | S100A4 inh HTS | RAD52 anneal inh | AF4-AF9 inh | RAD54 branch | dFosB act-1 | dFosB act-2
O=C(CCCCn1c(=S)[nH]c2ccsc2c1=O)NCc1ccc2c(c1)OCO2 | -5 | -14 | -1 | -3 | 125* | 1
CN1CCN(C2=Nc3c(Cl)cc(Cl)c4cccc2c34)CC1 | -5 | -49 | 8 | 44 | 20* | -1
COc1ccc(/C=C/c2cc(C(=O)O)c3ccccc3n2)cc1 | 17 | -158 | 5 | -5 | 4 | .
O=C(COc1ccc(Cl)cc1)Nc1ccc2oc(-c3ccncc3)nc2c1 | . | . | . | -11 | 37* | -1
COc1cc(/C=C2\CCCc3c2nc2ccccc2c3C(=O)O)cc(Br)c1O | 4 | -51 | 7 | -8 | 1 | .
O=C(COC(=O)c1ccc2c(c1)C(=O)N(Cc1ccncc1)C2=O)Nc1cccc2ccccc12 | -3 | -269 | 2 | . | 27* | 6
COc1ccc(NC(=O)c2cc(-c3ccc4c(c3)OCO4)on2)cc1 | -5 | -13 | 5 | 11 | 26* | -1
COc1ccc(S(=O)(=O)Nc2cccc3c2O[C@@H](CN(C)S(C)(=O)=O)[C@@H](C)CN([C@H](C)CO)C3=O)cc1 | 5 | -8 | -3 | -5 | . | .
O=C(C[C@@H]1CC[C@@H](NS(=O)(=O)c2cccc(F)c2)[C@@H](CO)O1)N1CCCCC1 | 2 | 0 | 0 | 3 | . | .
CCCOc1ccc(-c2csc3ncn(Cc4ccc(C(=O)O)cc4)c(=O)c23)cc1 | 4 | -8 | -3 | . | 24* | 8
COc1ccc2cc(/C=N/NC(=O)c3ccc(CN(c4cccc(Cl)c4Cl)S(C)(=O)=O)cc3)c(Cl)nc2c1 | . | . | . | -3 | 46* | ?
O=C(N[C@H]1CC[C@H](CCNS(=O)(=O)c2ccc(F)cc2)O[C@H]1CO)C1CCOCC1 | -14 | -5 | 0 | -6 | . | .
CC(=O)c1cccc(N=c2scc(-c3ccc(S(=O)(=O)N4CCOCC4)cc3)n2CCO)c1 | -2 | -27 | 17 | . | -7 | .
C[C@@H]1CN([C@H](C)CO)C(=O)Cc2cc(NS(=O)(=O)c3ccc(F)cc3)ccc2O[C@H]1CN(C)CC1CCCCC1 | -1 | 9 | -2 | -10 | . | .
CCc1ccc2nc(N(CCCN(C)C)C(=O)c3ccc(S(=O)(=O)N4CCc5ccccc5C4)cc3)sc2c1 | 2 | 31 | 1 | 8 | 47* | -4
C[C@H]1CN([C@@H](C)CO)C(=O)Cc2cc(NS(=O)(=O)c3cn(C)cn3)ccc2O[C@@H]1CN(C)Cc1ccc(C(=O)O)cc1 | -27 | -2 | -5 | 1 | . | .
Cc1ccc2nc(-c3ccc(SCC(=O)Nc4ccc5c(c4)OCCO5)nc3)[nH]c2c1 | . | . | . | . | 50* | -5
CCOc1ccc(-n2c(=O)c3c(C)c(C)sc3n(CC(=O)NCc3ccco3)c2=O)cc1 | -4 | -10 | 8 | . | 8 | .
COc1ccc2c(c1)c(CC(=O)Nc1ccc(C)cc1)c(C)n2C(=O)c1ccc(Cl)cc1 | . | . | . | -5 | 21* | 3
N#C[C@H]1[C@@H](c2ccccc2-c2cccc(F)c2)[C@@H](CO)N1C(=O)NC1CCCC1 | 4 | -9 | -3 | . | . | .
O=C(COc1ccc2ccc(=O)oc2c1)Nc1ccc(CCO)cc1 | -4 | -16 | 0 | 0 | -12 | .
CCOc1ccc(-n2nc3ccc(NC(=O)c4ccc5c(c4)OCCO5)cc3n2)cc1 | . | . | . | . | 99* | -10
NC(N)=NS(=O)(=O)c1ccc(N/C=C/C(=O)c2ccc(Cl)c(Cl)c2)cc1 | 3 | -24 | 1 | -1 | 46* | 4
O=C(CSc1nnc(NC(=O)c2cccc(F)c2)s1)NC1CCCC1 | 0 | -23 | -2 | . | 60* | 1
CC(=O)c1ccc(NC(=O)C[n+]2cccc(C)c2)cc1 | -7 | 3 | -1 | -9 | -4 | .
SMILES | S100A4 inh HTS | RAD52 anneal inh | AF4-AF9 inh | RAD54 branch | dFosB act-1 | dFosB act-2
CCOc1cc(N2CCOCC2)c(OCC)cc1NC(=O)CN1C(=O)NC(Cc2ccccc2)C1=O (stereo unspecified) | . | . | . | -7 | -8 | .
COc1cccc(/C=N/NC(=O)CN(C2=NS(=O)(=O)c3ccccc32)c2ccccc2)c1 | . | . | . | . | 22* | 0
c1ccc(CSc2nnc(-c3c[nH]c4ccccc34)o2)cc1 | . | . | . | 8 | 20* | 6
Cc1ccc(CNC(=O)CCCn2c(=O)c3ccccc3n(CC(=O)NC3CCCC3)c2=O)cc1 | . | . | . | -4 | 27* | -2
C[C@@H]1CN([C@H](C)CO)C(=O)Cc2cc(N(C)C)ccc2O[C@H]1CN(C)Cc1ccc(C(=O)O)cc1 | 19 | -12 | -3 | 2 | . | .
COc1cc2c(cc1OC)C(c1ccc(-c3ccccc3Cl)o1)=NCC2 | 3 | -24 | 19 | . | 15 | .
COc1cccc(S(=O)(=O)N2CC[C@@H]3[C@H](CO)Nc4ccc(Br)cc4[C@@H]32)c1 | . | . | . | 3 | . | .
Cc1ccc(S(=O)(=O)N2C(=O)C(c3ccccc3)SC2=Nc2ccccc2)cc1 (stereo unspecified) | . | . | . | -6 | 43* | .
Cc1cnc(NC(=O)c2cc3c(C)nn(Cc4ccccc4Cl)c3s2)s1 | -2 | -13 | 0 | . | 30* | 7
Cc1ccc(C)c(NC(=O)CCC(=O)NNC(=O)COc2cc(C)ccc2C)c1 | -5 | -19 | -6 | 3 | 36* | -2
CN(C)CCCNC(=O)[C@H]1[C@H](CO)[C@H]2Cn3c(ccc(-c4ccncc4)c3=O)[C@@H]1N2C(=O)CC1CC1 | 4 | -7 | -4 | -21 | . | .
O=C(C[C@H]1C=C[C@@H](NC(=O)C2CCOCC2)[C@H](CO)O1)NCC1CC1 | 6 | 2 | -1 | -5 | . | .
CCC(C)c1ccc(S(=O)(=O)N2CCN(S(=O)(=O)c3ccc(NC(C)=O)cc3)CC2)cc1 (stereo unspecified) | 3 | -9 | 0 | 1 | 80* | -1
CC(C)C[C@H]1CNC(=S)N1CC1CCCN1C[C@H](CC(C)C)N1C[C@H](Cc2ccc(O)cc2)N(CC2CCCCC2)C1=S (stereo partly specified) | 5 | -8 | 3 | 9 | 27* | 5

Screening results deposited in PubChem by Broad Institute.
